Experimental data of several laboratories.
Lines come from different studies, so protocols differ.
Cell line: Jurkat
Read-out: cell growth or viability

CCOC(=O)CCC1=CC2C=CC=CC1C2C1CCCCC1=O (centres unmarked)
IC50 (flow cytometry): 0.048 µM

CCCCCCCCCCCCNC(=O)NCCCC[C@H](NS(C)(=O)=O)C(=O)N[C@H](C)C(=O)N[C@@H](CCCNC(=N)N)C(N)=O
EC50 (MTT; 72 h): 25.4 to 40.8 µM

O=C1CCCCC1C1C2C=CC=CC1C(CCN1C(=O)c3ccccc3C1=O)=C2 (centres unmarked)
IC50 (flow cytometry): 0.026 µM

Cc1cc(=O)n(C)c2cc(N3C(=O)CC[C@H](NS(=O)(=O)CC(C)C)[C@H]3c3ccc(Cl)cc3)ccc12
EC50 (7 days): 10.5 µM

CCCCCCCCCCCCNC(=S)NCCCC[C@H](NS(C)(=O)=O)C(=O)N[C@H](C)C(=O)N[C@@H](CCCNC(=N)N)C(=O)N1CCOCC1
EC50 (MTT; 72 h): 35.5 to 64.4 µM

N#CCCC1=CC2C=CC=CC1C2C1CCCCC1=O (centres unmarked)
IC50 (flow cytometry): 0.075 µM

Cc1cc2c(cc1N1C(=O)c3cccc4c(CCCO)ccc(c34)C1=O)n(C)c(=O)n2C (racemic)
GI50 (resazurin): 3.9 µM

CCCON(Cc1ccc(C(=O)NO)cc1)C(=O)Nc1ccc(N(C)C)cc1
IC50 (ATP luminescence; 72 h): 5.22 µM

O=C(/C=C/C=C/c1ccc2c(c1)OCO2)N1CCCCC1
IC50 (MTT; 48 h): > 50 µg/mL

CCn1cc(-c2cccc(C(F)(F)F)c2)c2sc(C(=N)NC3CCS(=O)(=O)CC3)cc2c1=O
EC50 (7 days): 3.64 µM

C[C@H](O)C(=O)CCCCCCC(=O)Nc1cccc(-c2cn(-c3ccccc3)nn2)c1
IC50 (thymidine uptake): 2.84 µM
